Test results from ChEMBL document CHEMBL2057156, “Synthesis and biological evaluation of the first dual tyrosyl-DNA phosphodiesterase I (Tdp1)-topoisomerase I (Top1) inhibitors” (J Med Chem, 2012).
The source made the active and inactive calls. No cut-off for these calls is given here.

Assays:
[1] = biological target: Tyrosyl-DNA phosphodiesterase 1 (Homo sapiens, UniProt Q9NUW8); assay: Inhibition of human recombinant Tdp1 using 5'-[32P]-labeled single-stranded DNA oligonucleotide containing 3'-phosphotyrosine as substrate assessed as prevention of generation of oligonucleotide with free 3'-phosphate after 15 mins by PAGE analysis
Chain of Tyrosyl-DNA phosphodiesterase 1 (Q9NUW8 whole entry): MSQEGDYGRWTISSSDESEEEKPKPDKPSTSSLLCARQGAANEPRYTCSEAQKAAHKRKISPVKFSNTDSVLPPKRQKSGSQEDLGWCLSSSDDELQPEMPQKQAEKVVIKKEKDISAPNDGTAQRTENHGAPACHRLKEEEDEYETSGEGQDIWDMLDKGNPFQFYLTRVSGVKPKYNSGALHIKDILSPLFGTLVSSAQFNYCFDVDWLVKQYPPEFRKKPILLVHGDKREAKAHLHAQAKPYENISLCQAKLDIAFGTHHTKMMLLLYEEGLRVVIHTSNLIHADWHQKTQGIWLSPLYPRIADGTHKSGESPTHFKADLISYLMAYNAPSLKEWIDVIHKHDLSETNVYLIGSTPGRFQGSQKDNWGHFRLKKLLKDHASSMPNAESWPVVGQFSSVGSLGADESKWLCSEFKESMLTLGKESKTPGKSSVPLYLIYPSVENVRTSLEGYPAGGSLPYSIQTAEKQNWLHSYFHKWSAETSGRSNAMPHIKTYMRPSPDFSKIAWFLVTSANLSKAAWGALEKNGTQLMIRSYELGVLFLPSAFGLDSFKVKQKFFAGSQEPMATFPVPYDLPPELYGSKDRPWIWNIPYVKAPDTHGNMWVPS

[2] = biological target: T1, DNA topoisomerase 1 (Homo sapiens) (UniProt P11387); assay: Inhibition of human recombinant Top1-mediated DNA cleavage by polyacrylamide gel electrophoresis relative to camptothecin; parameters: concentration or dose not given beside the values
T1 sequence (whole entry): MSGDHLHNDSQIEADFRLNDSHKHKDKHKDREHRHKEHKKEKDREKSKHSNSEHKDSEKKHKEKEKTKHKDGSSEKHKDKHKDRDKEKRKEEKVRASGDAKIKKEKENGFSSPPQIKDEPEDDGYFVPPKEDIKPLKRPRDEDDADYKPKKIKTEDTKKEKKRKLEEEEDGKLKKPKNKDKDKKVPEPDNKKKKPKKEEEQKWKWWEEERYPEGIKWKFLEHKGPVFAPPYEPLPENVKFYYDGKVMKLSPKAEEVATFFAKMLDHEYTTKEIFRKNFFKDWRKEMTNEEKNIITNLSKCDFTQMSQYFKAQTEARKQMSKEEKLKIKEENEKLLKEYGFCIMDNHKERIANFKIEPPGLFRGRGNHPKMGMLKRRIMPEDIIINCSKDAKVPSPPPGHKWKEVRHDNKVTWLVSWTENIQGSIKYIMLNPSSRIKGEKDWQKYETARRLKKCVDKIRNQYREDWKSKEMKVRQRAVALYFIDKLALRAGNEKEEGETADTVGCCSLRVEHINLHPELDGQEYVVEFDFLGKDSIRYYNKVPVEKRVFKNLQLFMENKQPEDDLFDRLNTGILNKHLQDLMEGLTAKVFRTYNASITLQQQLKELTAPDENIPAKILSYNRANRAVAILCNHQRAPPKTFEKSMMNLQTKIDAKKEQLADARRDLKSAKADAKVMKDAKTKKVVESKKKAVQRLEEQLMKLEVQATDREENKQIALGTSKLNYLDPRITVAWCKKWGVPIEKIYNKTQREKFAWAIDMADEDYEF
Summary of the method: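 Baculovirus-purified human recombinant Top1 was incubated for 20 min at 25 °C, with compounds at various concentrations, with about 2 nM of a 117-bp oligonucleotide 3′-end-labeled with [α-³²P]dGTP. Reactions were stopped with 0.5% SDS and run on 20% denaturing PAGE. Cleavage bands were phosphorimaged and graded semiquantitatively against 1 μM camptothecin.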

Q: `O=C1c2ccccc2-c2c1c1ccccc1c(=O)n2CCCCCCCCCCn1c2c(c3ccccc3c1=O)C(=O)c1ccccc1-2` was tested. Which IC50 [1] did it give?
A: > 111 µM

Q: For `O=C1c2ccccc2-c2c1c1ccccc1c(=O)n2CCCCCCCNS(=O)(=O)c1ccccc1`, which inhibition [2] is on record?
A: inactive

Q: What about the IC50 [1] of the same molecule?
A: > 111 µM

Q: What does the source list for `Cc1ccc(S(=O)(=O)NCCCCCCCn2c3c(c4ccccc4c2=O)C(=O)c2ccccc2-3)cc1`?
A: inhibition [2]: inactive; IC50 [1]: > 111 µM

Q: With `Cc1ccc(S(=O)(=O)NCCCCCn2c3c(c4ccccc4c2=O)C(=O)c2ccccc2-3)cc1` as the molecule, how does the inhibition [2] read?
A: inactive

Q: What about the IC50 [1] of the same molecule?
A: > 111 µM

Q: How did the inhibition [2] turn out when `CS(=O)(=O)NCCCCCCCCCCCCn1c2c(c3ccccc3c1=O)C(=O)c1ccccc1-2` was run?
A: inactive

Q: And the IC50 [1]?
A: > 111 µM

Q: What does the source list for `CS(=O)(=O)NCCCn1c2c(c3ccccc3c1=O)C(=O)c1ccccc1-2`?
A: inhibition [2]: inactive; IC50 [1]: > 111 µM

Q: How did the IC50 [1] turn out when `O=C1c2ccccc2-c2c1c1ccccc1c(=O)n2CCCCCCCCCCCn1c2c(c3ccccc3c1=O)C(=O)c1ccccc1-2` was run?
A: > 111 µM

Q: Which inhibition [2] does the source give for `O=C1c2ccccc2-c2c1c1ccccc1c(=O)n2CCNS(=O)(=O)c1ccccc1` here?
A: inactive

Q: And the IC50 [1]?
A: > 111 µM

Q: For `CS(=O)(=O)NCCCCCCCCCCCn1c2c(c3ccccc3c1=O)C(=O)c1ccccc1-2`, which inhibition [2] is on record?
A: inactive

Q: What about the IC50 [1] of the same molecule?
A: > 111 µM

Q: For `O=C1c2ccccc2-c2c1c1ccccc1c(=O)n2CCCCCO`, which IC50 [1] is on record?
A: > 111 µM

Q: With `Cc1ccc(S(=O)(=O)NCCn2c3c(c4ccccc4c2=O)C(=O)c2ccccc2-3)cc1` as the molecule, how does the inhibition [2] read?
A: inactive

Q: What about the IC50 [1] of the same molecule?
A: > 111 µM

Q: Which IC50 [1] does the source give for `Cc1ccc(S(=O)(=O)OCCCCn2c3c(c4ccccc4c2=O)C(=O)c2ccccc2-3)cc1` here?
A: > 111 µM

Q: Which results are given for `O=C1c2ccccc2-c2c1c1ccccc1c(=O)n2CCCCCCCCCCNS(=O)(=O)c1ccccc1`?
A: inhibition [2]: inactive; IC50 [1]: > 111 µM

Q: Which results are given for `Cc1ccc(S(=O)(=O)NCCCCCCCCCn2c3c(c4ccccc4c2=O)C(=O)c2ccccc2-3)cc1`?
A: inhibition [2]: inactive; IC50 [1]: > 111 µM

Q: For `O=C1c2ccccc2-c2c1c1ccccc1c(=O)n2CCCCCCCCCNS(=O)(=O)c1ccccc1`, which inhibition [2] is on record?
A: inactive

Q: And the IC50 [1]?
A: > 111 µM

Q: How did the inhibition [2] turn out when `Cc1ccc(S(=O)(=O)NCCCCCCCCCCn2c3c(c4ccccc4c2=O)C(=O)c2ccccc2-3)cc1` was run?
A: inactive

Q: What about the IC50 [1] of the same molecule?
A: > 111 µM

Q: Which results are given for `O=C1c2ccccc2-c2c1c1ccccc1c(=O)n2CCCCCCCCCCCNS(=O)(=O)c1ccc(Br)cc1`?
A: inhibition [2]: inactive; IC50 [1]: > 111 µM

Q: Which IC50 [1] does the source give for `Cc1ccc(S(=O)(=O)OCCCCCCCn2c3c(c4ccccc4c2=O)C(=O)c2ccccc2-3)cc1` here?
A: > 111 µM

Q: For `CS(=O)(=O)NCCCCCCn1c2c(c3ccccc3c1=O)C(=O)c1ccccc1-2`, which inhibition [2] is on record?
A: inactive

Q: And the IC50 [1]?
A: > 111 µM

Q: With `O=C1c2ccccc2-c2c1c1ccccc1c(=O)n2CCCCCCCCCCNS(=O)(=O)c1ccc(Br)cc1` as the molecule, how does the inhibition [2] read?
A: inactive

Q: And the IC50 [1]?
A: > 111 µM

Q: How did the inhibition [2] turn out when `O=C1c2ccccc2-c2c1c1ccccc1c(=O)n2CCCCNS(=O)(=O)c1ccccc1` was run?
A: inactive

Q: What about the IC50 [1] of the same molecule?
A: > 111 µM

Q: With `Cc1ccc(S(=O)(=O)NCCCCn2c3c(c4ccccc4c2=O)C(=O)c2ccccc2-3)cc1` as the molecule, how does the inhibition [2] read?
A: inactive

Q: What about the IC50 [1] of the same molecule?
A: > 111 µM

Q: With `CS(=O)(=O)NCCCCCCCCCn1c2c(c3ccccc3c1=O)C(=O)c1ccccc1-2` as the molecule, how does the inhibition [2] read?
A: inactive

Q: What about the IC50 [1] of the same molecule?
A: > 111 µM

Q: `O=C1c2ccccc2-c2c1c1ccccc1c(=O)n2CCCCCNS(=O)(=O)c1ccccc1` was tested. Which inhibition [2] did it give?
A: inactive

Q: And the IC50 [1]?
A: > 111 µM

Q: How did the IC50 [1] turn out when `O=C1c2ccccc2-c2c1c1ccccc1c(=O)n2CCCCCCCCCCCCn1c2c(c3ccccc3c1=O)C(=O)c1ccccc1-2` was run?
A: > 111 µM

Q: With `Cc1ccc(S(=O)(=O)OCCCCCCn2c3c(c4ccccc4c2=O)C(=O)c2ccccc2-3)cc1` as the molecule, how does the IC50 [1] read?
A: > 111 µM

Q: How did the IC50 [1] turn out when `O=C1c2ccccc2-c2c1c1ccccc1c(=O)n2CCCO` was run?
A: > 111 µM

Q: Which IC50 [1] does the source give for `O=C1c2ccccc2-c2c1c1ccccc1c(=O)n2CCO` here?
A: > 111 µM

Q: With `Cc1ccc(S(=O)(=O)OCCCn2c3c(c4ccccc4c2=O)C(=O)c2ccccc2-3)cc1` as the molecule, how does the IC50 [1] read?
A: > 111 µM

Q: How did the IC50 [1] turn out when `Cc1ccc(S(=O)(=O)OCCCCCn2c3c(c4ccccc4c2=O)C(=O)c2ccccc2-3)cc1` was run?
A: > 111 µM

Q: With `O=C1c2ccccc2-c2c1c1ccccc1c(=O)n2CCCCO` as the molecule, how does the IC50 [1] read?
A: > 111 µM
